A selection: hits, their analogues and other compounds. The true share with any hit is near 1.4%.
ZTA counter: blocks Epstein-Barr virus ZTA, an EBNA-1 counter-screen | P03206 | ZTA-DNA binding, fluorescence polarization | inhibition, % at 11 µM | 320,000 tested, 0.15% active; in the data active = inhibition above about 33%
Target sequence (P03206 whole entry, looked up): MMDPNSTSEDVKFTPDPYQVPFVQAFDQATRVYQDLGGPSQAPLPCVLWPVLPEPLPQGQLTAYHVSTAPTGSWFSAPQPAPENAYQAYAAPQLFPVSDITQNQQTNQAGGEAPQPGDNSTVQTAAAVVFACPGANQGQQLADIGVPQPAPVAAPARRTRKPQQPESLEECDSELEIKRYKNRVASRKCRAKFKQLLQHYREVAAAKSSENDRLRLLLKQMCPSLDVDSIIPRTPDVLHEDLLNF
EBNA-1 inhibitor: blocks EBNA-1 binding to DNA; EBNA-1 DNA binding, fluorescence polarization; inhibition, % at 14.8 µM; 300,000 tested, 0.34% active; AID 1950; in the data active = inhibition above about 28%
core dimer inh: blocks dimerization of HCV core protein; TR-FRET GST/Flag-core106 dimerization, 1536-well; inhibition, % at 5 µM; 300,000 tested, 0.33% active;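 active = inhibition above the mean of all tested compounds plus 3 SD, set per screening campaign, cut at about 45% in these data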
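Assay system – GST-tagged and Flag-tagged HCV core protein residues 1-106 · Quantity – core106 proteins, GST 13.5 nM and Flag 17 nM · Benchmarks – unlabelled core106 and no-GST-core106 wells · Read-out basis – percent inhibition of core106 dimerization signal · Detection – time-resolved FRET, ex 340 nm, em 617 and 671 nm · Schedule – 4 h at 22.5 °C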
NS3 helicase inh: HCV NS3 helicase inhibition | AID 1800 | 290,000 tested, 0.56% active | NS3 helicase DNA unwinding, Cy5 molecular beacon fluorescence | inhibition, % at 10.9 µM;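 active = inhibition above the mean of all tested compounds plus 3 SD, set per campaign, cut at about 35% in these data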;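 also: 0% = DMSO wells and 100% = thioflavine S control wells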
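Measured by: Cy5 fluorescence, 0 and 60 min reads / Assay system: NS3 helicase fragment of HCV / Control set: low DMSO, high thioflavine S at 110 µM / Times: 1 h reaction at 25 °C, ATP-initiated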
UBC9 SUMO inh: SUMOylation inhibition; 290,000 tested, 0.36% active; inhibition, % at 35 µM; P63279; HTRF SUMOylation assay, SAE1/SAE2 + UBC9, in vitro; AID 2006; in the data active = inhibition above about 50%, passing the limit was not always enough; inconclusive = no clear call, values can overlap the other calls
Target sequence (P63279 whole entry, looked up): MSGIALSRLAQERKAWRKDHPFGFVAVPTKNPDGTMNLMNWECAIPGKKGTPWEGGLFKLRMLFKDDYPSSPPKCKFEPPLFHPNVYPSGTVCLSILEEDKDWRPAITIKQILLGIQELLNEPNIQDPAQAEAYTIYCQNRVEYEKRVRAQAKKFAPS
NS3 helicase cf: confirmation of Hepatitis C virus NS3 helicase inhibitors; shares compounds with NS3 helicase inh; NS3 helicase DNA unwinding, Cy5 molecular beacon fluorescence; inhibition, % at 10.9 µM; 1,600 tested, 31% active;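 active = inhibition above the mean of all tested compounds plus 3 SD, cutoff set per campaign, cut at about 36% in these data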
DNA FID counter: displaces DNA intercalator in HCV helicase counter-screen. shares compounds with NS3 helicase inh. DNA fluorescent intercalator displacement, fluorescence. inhibition, % at 7.9 µM. 1,600 tested, 4% active. AID 1945; in the data active = inhibition above about 37%;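 also: 0% = vehicle and 100% = reference compound; higher means more displacement of ethidium bromide from the DNA hairpin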
DNA FID DR: DNA intercalator displacement in dose response. 120 tested, under 10 active. AID 2172. shares compounds with NS3 helicase inh. IC50, µM. fluorescent intercalator displacement from DNA, fluorescence; call rule not given here
Numbers without * were called inactive; i = inactive; ? = inconclusive; . = no result given; + = active, no number.

SMILES	ZTA counter	EBNA-1 inhibitor	core dimer inh	NS3 helicase inh	UBC9 SUMO inh	NS3 helicase cf	DNA FID counter	others
O=C(O)CCCN1C(=O)/C(=C\c2ccco2)SC1=S	.	.	.	39*	39	29	5
Cc1ccc(C=Nc2ccc(N(C)C)cc2)o1	+	+	-43	39*	-44	-12	19
CCC(C)(C)C1CCc2[nH]nc(C(=O)O)c2C1 (stereo not drawn)	8	13	8	.	.	.	.
CC(C)N=c1scc(-c2cccs2)n1/N=C/c1ccc(O)c(O)c1O	-21	0	24	43*	31	-10	17
CCOC(=O)C1=C(COC(=O)/C=C/c2ccc(SC)cc2)NC(=O)NC1C (stereo not drawn)	-1	2	3	.	.	.	.
CN(CCCN1CCCCC1)C(=O)c1cc(COc2ccc(F)cc2F)on1	16	16	12	3	7	.	.
CCNc1nnc(-c2ccc(C)cc2)o1	4	7	0	52*	16	4	2
Cc1cc(N2C(=O)C(O)=C(C(=O)c3ccc(C)o3)C2c2cccc(Oc3ccccc3)c2)no1 (stereo not drawn)	-4	-4	8	63*	-3	173*	-22	DNA FID DR=>79
O=C(Cc1coc2cc3c(cc12)CCC3)OCc1cc(=O)n2c(n1)sc1ccccc12	9	-16	57*	13	-6	.	.
Cc1ccc(-c2csc(NC(=O)c3ccccc3Cl)c2C(=O)O)cc1	12	20	15	39*	24	77*	7
COc1ccc(-c2nc(=S)c3c([nH]2)Oc2ccc(C)cc2C3)cc1O	9	-4	-5	53*	13	12	-16
CC(=O)CC(=O)Nc1nc(C)cc(C)n1	7	8	-3	-5	15	.	.
CN(C)C(CNC1CC(C)(C)NC(C)(C)C1)c1cccc(F)c1 (stereo not drawn)	-5	1	9	-9	9	.	.
Cc1ccc(-n2cccc2/C=C2\C(=N)N3N=C(c4ccco4)SC3=NC2=O)cc1	-3	11	21	42*	64*	85*	-23	DNA FID DR=>79
COc1ccc(-c2nc(-c3ccccc3)c(-c3cc([N+](=O)[O-])ccc3C)[nH]2)cc1O	7	-14	4	-17	-3	.	.
O=C1OC(c2ccco2)=N/C1=C\c1ccc(-c2cccc(C(F)(F)F)c2)o1	2	0	17	37*	13	47*	-4	DNA FID DR=>79
Cc1ccc(-c2nn(-c3cc(N4CCNCC4)ccc3[N+](=O)[O-])c(=O)c3ccccc23)cc1	18	-1	13	-48	-8	.	.
CC(=O)Nc1c2c(nn1-c1ccc(C)cc1)CSC2	5	0	5	7	2	.	.
CSc1nc(=S)c2[nH]c(=S)[nH]c2[nH]1	.	.	.	5	9	.	.
CCN(CC)CCNC(=O)C(Oc1ccccc1)Oc1ccccc1	7	-12	-3	4	4	.	.
Cc1nn(-c2ccccc2)c(N2CCCC2)c1/C=N/NC(=S)Nc1ccc(F)cc1	-13	0	8	.	.	.	.
CCSc1nc2c(c(=O)[nH]1)C(c1cccnc1)C(C(=O)OC)=C(C)N2 (stereo not drawn)	2	-8	6	39*	-12	-2	-1
COc1ccccc1-n1c(SCC(=O)NC(C)(C)C)nc(O)cc1=O	-1	0	8	36*	9	-18	3
Cc1cc(N=Cc2c(O)ccc3cc(Br)ccc23)no1	14	13	40	37*	30	-10	39*
CNc1ccc(Br)cc(C(=O)/C=C/c2ccc3c(c2)OCO3)c1=O	-8	3	56*	54*	23	45*	4
SMILES	ZTA counter	EBNA-1 inhibitor	core dimer inh	NS3 helicase inh	UBC9 SUMO inh	NS3 helicase cf	DNA FID counter	others
CCCCC/C=C/C1=CC(=O)C[C@H](c2ccc(OC)c(OC)c2)C1	-16	.	.	.	.	.	.
Cc1ccc(CNC(=O)CS(=O)(=O)Cc2nc(-c3ccc(C)cc3)oc2C)cc1	-5	-3	-6	41*	0	-6	-17
CCOc1ccc(N2C(=O)CC(N3CCN(c4ccc([N+](=O)[O-])cc4)CC3)C2=O)cc1 (stereo not drawn)	-27	-6	-5	47*	4	-11	-4
CC(C)(C)NCC(O)COc1ccccc1C1CCCC1 (stereo not drawn)	7	-7	0	.	.	.	.
CCOc1ccc(CC(=O)NNC(=S)NC)cc1Br	-12	-10	-1	-3	8	.	.
CCN(CC)c1ccc(N=Cc2c(C)[nH]c3ccccc23)cc1	188*	199*	-15	38*	-27	28	39*
CC1CCN(C(=O)C(C)OC(=O)CSc2ccc([N+](=O)[O-])cc2)CC1 (stereo not drawn)	9	.	.	.	.	.	.
CC(C)(C)c1ccc(S(=O)(=O)NCC(=O)Nc2ccc(-c3nc4ccccc4s3)cc2)cc1	22	4	11	3	29	.	.
Cc1c(C(=O)NNC(=O)c2ccccc2O)oc2ccc(Br)cc12	2	13	22	.	.	.	.
C/C(=N\NC(=O)CCC(=O)N/N=C(\C)c1ccc(C)o1)c1ccc(C)o1	12	1	-3	.	.	.	.
Cc1cc(NC(=O)C2CCCCC2C(=O)O)ccc1NC(=O)c1ccccc1 (stereo not drawn)	0	5	-21	9	7	.	.
O=C(O)/C(=C\c1cccc([N+](=O)[O-])c1)c1ccc(S(=O)(=O)N2CCCCC2)s1	-20	8	7	44*	23	54*	-14
COC(=O)c1sc(N2C(=O)C(O)=C(C(=O)c3ccc(C)o3)C2c2cc(OC)ccc2OC)nc1C (stereo not drawn)	6	3	3	54*	19	93*	-20	DNA FID DR=>79
Cn1c(=O)c2sccc2n2c(CCCC(=O)NCc3ccc(F)cc3)nnc12	-10	-3	1	-4	6	.	.
COc1ccc(/C=C2\N=C(SC)N(c3ccccc3OC)C2=O)cc1	5	-2	4	-9	-4	.	.
CCOC(=O)C1(Cc2cccc(Cl)c2)CCCN(C(=O)CCSC)C1 (stereo not drawn)	-5	-4	4	-5	-6	.	.
NC(=S)N/N=C/c1ccc(C23CC4CC(CC(C4)C2)C3)cc1	3	-7	15	56*	-10	37*	-6	DNA FID DR=>79
O=C(c1cnc(Cl)c(Cl)c1)N1CCC(Cc2ccccc2)CC1	15	7	9	37*	-3	4	-36

Assay outcomes: PubChem, several laboratories
